For data set [1], the target named is T1, Prostaglandin G/H synthase 2 (Homo sapiens) (UniProt P35354).
T1 sequence (whole entry): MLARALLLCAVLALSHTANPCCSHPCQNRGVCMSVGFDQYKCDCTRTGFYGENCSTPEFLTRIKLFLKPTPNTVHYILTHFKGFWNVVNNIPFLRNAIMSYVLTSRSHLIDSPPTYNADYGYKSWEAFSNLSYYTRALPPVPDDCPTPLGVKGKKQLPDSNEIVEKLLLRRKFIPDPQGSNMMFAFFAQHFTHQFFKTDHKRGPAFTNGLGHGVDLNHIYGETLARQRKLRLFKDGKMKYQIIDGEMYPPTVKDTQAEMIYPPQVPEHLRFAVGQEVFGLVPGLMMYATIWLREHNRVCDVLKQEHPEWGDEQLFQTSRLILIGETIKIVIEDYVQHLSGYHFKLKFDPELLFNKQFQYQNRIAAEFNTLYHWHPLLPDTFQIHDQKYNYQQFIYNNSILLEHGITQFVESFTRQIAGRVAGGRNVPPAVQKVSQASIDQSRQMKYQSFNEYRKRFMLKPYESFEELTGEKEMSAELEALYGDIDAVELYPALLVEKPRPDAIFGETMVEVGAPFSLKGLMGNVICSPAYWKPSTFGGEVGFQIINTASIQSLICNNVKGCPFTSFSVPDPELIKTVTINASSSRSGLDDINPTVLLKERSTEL
The data set is described as follows: Inhibition of COX2-induced PGE2 production in human A549 cells assessed as PGE2 level at 30 uM by ELISA (reference value: 57 +/- 4 pg/ml). The data set is classed as cell-based. An outline of the steps:
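A549 NSCLC cells treated with compounds at 30 μM; prostaglandin E2 released via COX quantified by ELISA, reported as pg/mL; mean ± S.D. of 3 determinations each repeated in duplicate; Student's t-test for significance.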
In general terms: ELISA stands for enzyme-linked immunosorbent assay.

Data set [2] concerns the target T1, Prostaglandin G/H synthase 2 (Homo sapiens). The data set is described as follows: Inhibition of COX2-induced PGE2 production in human A549 cells assessed as PGE2 level at 4 uM by ELISA (reference value: 126 +/- 17 pg/ml). The data set is classed as cell-based. An outline of the steps:
(§1)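 COX-derived PGE2 released by A549 cells, measured by ELISA in pg/mL. Test concentrations 4 or 90 μM; combination wells got aspirin + Tempol at 90 μM each. Mean ± S.D. of 3 determinations, each in duplicate; Student's t-test.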

Data set [3] deals with 661W. The data set is described as follows: Antioxidant activity in mouse 661W cells assessed as inhibition of antimycin-induced mitochondrial ROS production at 10 uM by fluorescence assay relative to control. The data set is classed as functional.
The test system of data set [4] is 661W. The data set is described as follows: Antioxidant activity in mouse 661W cells assessed as inhibition of antimycin-induced mitochondrial ROS production at 50 uM by fluorescence assay relative to control. The class given is functional.
For data set [5], the system named is 661W. Put plainly: Antioxidant activity in mouse 661W cells assessed as inhibition of antimycin-induced mitochondrial ROS production at 100 uM by fluorescence assay relative to control. The class given is functional.
The target of data set [6] is T1, Prostaglandin G/H synthase 2 (Homo sapiens). The data set is described as follows: Inhibition of COX2-induced PGE2 production in human A549 cells assessed as PGE2 level at 90 uM by ELISA. The class given is cell-based. A digest of the protocol:
as §1

Data set [7] relates to NCI-H1299. Put plainly: Growth inhibition of human NCI-H1299 cells assessed as cell growth at 90 uM by MTT assay relative to control. The class given is functional. Particulars: read-out: Activity. A digest of the protocol:
(§2)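 NCI-H1299 cell growth by MTT assay, tested at 18–900 μM; combination wells got aspirin + Tempol at equal concentration. Given as % growth. Mean ± S.D. of 3 experiments, each run in duplicate; Student's t-test.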
(Formazan colour is commonly taken as a measure of viable cells.)

The subject of data set [8] is NCI-H1299. Put plainly: Growth inhibition of human NCI-H1299 cells assessed as cell growth at 900 uM by MTT assay relative to control. The class given is functional. Particulars: read-out: Activity. A digest of the protocol:
as §2

Data set [9] deals with NCI-H1299. Put plainly: Growth inhibition of human NCI-H1299 cells assessed as cell growth at 90 uM in presence of tempol by MTT assay relative to control. The data set is classed as functional. The following applies: read-out: Activity. A digest of the protocol: (§3)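 NCI-H1299 human NSCLC cells; proliferation measured by MTT assay with compounds at 90 or 900 μM, tested alone or as aspirin plus Tempol combination; growth expressed as % of control; mean ± S.D. of 3 experiments each in duplicate; significance by Student's t-test.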

Data set [10] deals with NCI-H1299. The data set is described as follows: Growth inhibition of human NCI-H1299 cells assessed as cell growth at 900 uM in presence of tempol by MTT assay relative to control. The data set is classed as functional. The following applies: read-out: Activity. An outline of the steps: as §3
Data set [11] concerns the target T1, Prostaglandin G/H synthase 2 (Homo sapiens). Put plainly: Inhibition of COX2-induced PGE2 production in human A549 cells assessed as PGE2 level at 90 uM in presence of aspirin by ELISA (reference value: 126 +/- 17 pg/ml). The data set is classed as cell-based. An outline of the steps:
as §1

Data set [12] has as its system A549. The data set is described as follows: Anti-oxidant activity in human A549 cells assessed as inhibition of H2O2-induced ROS production by measuring ROS level at 100 uM by DCFH-DA staining based fluorescence assay (reference value: 194 +/- 13%). The data set is classed as functional. The arrangement: scale not given: the % may be the effect or the level left.

For data set [13], the system named is A549. The data set is described as follows: Effect on basal ROS level in human A549 cells at 100 uM by DCFH-DA staining based fluorescence assay (reference value: 100 +/- 5%). The class given is cell-based. The following applies: a549, 100 µM.
The test system of data set [14] is NCI-H1299. The data set is described as follows: Growth inhibition of human NCI-H1299 cells assessed as cell growth at 90 uM in presence of aspirin by MTT assay relative to control. The class given is functional. The following applies: read-out: Activity. An outline of the steps:
as §2

The subject of data set [15] is NCI-H1299. Put plainly: Growth inhibition of human NCI-H1299 cells assessed as cell growth at 900 uM in presence of aspirin by MTT assay relative to control. The following applies: read-out: Activity. The class given is functional. An outline of the steps: as §2

For orientation: inhibition means the change of the read-out against control, counted positive when it falls.

As to `CC(=O)Oc1cc2c(cc1C(=O)O)C(C)(C)N([O])C2(C)C`, the Activity in data set [1] worked out at 52 pg/mL.

Turning to `CC(=O)Oc1ccccc1C(=O)NC1CC(C)(C)N([O])C(C)(C)C1`, the Activity in data set [2] is 99 pg/mL; in data set [1], 54 pg/mL.

Take `CC(=O)Oc1ccccc1C(=O)Nc1ccc2c(c1)C(C)(C)N([O])C2(C)C`: the Activity in data set [1] was 45 pg/mL.

On to `CC(=O)Oc1ccccc1C(=O)OC1CC(C)(C)N([O])C(C)(C)C1`, for which the Activity was 87 pg/mL in data set [2] and 31 pg/mL in [1].

Consider `CC1(C)CC(C(=O)Oc2ccccc2C(=O)O)C(C)(C)N1[O]` (configuration not stated), for which, in data set [1], the Activity came to 34 pg/mL.

For the compound `CC1(C)CC(C(=O)Oc2ccccc2C(=O)OCc2ccccc2)CC(C)(C)N1[O]`, in [1], the Activity amounted to 23 pg/mL.

`CC1(C)c2cc(O)c(C(=O)O)cc2C(C)(C)N1[O]`: the Activity in [1] was 50 pg/mL.

For the compound `COc1ccc2c(c1)c(CC(=O)Nc1ccc3c(c1)C(C)(C)N([O])C3(C)C)c(C)n2C(=O)c1ccc(Cl)cc1`, the Activity in data set [1] amounted to 58 pg/mL. The inhibition in the data set on 661W [3] worked out at 97.6%; in the data set with 661W [4] it was 82.3%; in the data set on 661W [5], 88.4%.

For `CC(=O)Oc1ccccc1C(=O)O` [ASPIRIN], in data set [6], the Activity turned out to be 79 pg/mL. Further, the figures for the growth at 90 µM in the data set on NCI-H1299 [7] and in the data set with NCI-H1299 [9] were 103% and 102%, respectively. Moreover, the growth at 900 µM was determined as 49% with NCI-H1299 [8] and 53% in the data set with NCI-H1299 [10].

As for `CC1=C[C@H](O)CC(C)(C)[C@H]1/C=C/C(C)=C/C=C/C(C)=C/C=C/C=C(C)/C=C/C=C(C)/C=C/C1=C(C)C[C@@H](O)CC1(C)C` [LUTEIN], the inhibition at 10 µM in the data set with 661W [3] came to 89.7%.

Regarding `CC1(C)CC(O)CC(C)(C)N1[O]` [TEMPOL], the Activity in data set [11] worked out at 75 pg/mL; in data set [6], 105 pg/mL; in the data set on A549 [12] it was 155%; in the data set with A549 [13], 103%. In addition, the growth at 90 µM stood at 100% with NCI-H1299 [7] and 102% in the data set on NCI-H1299 [14]. Besides, the figures for the growth at 900 µM in the data set on NCI-H1299 [8] and in the data set on NCI-H1299 [15] were 98% and 53%, respectively.

Values taken from ChEMBL document CHEMBL4145529, “Design, synthesis and biological evaluation of hybrid nitroxide-based non-steroidal anti-inflammatory drugs” (Eur J Med Chem, 2018).
